Data as given in PMC4919611 (EBioMedicine, 2016).

Columns and labels:
[1] = molecular target: T1, CBFβ-RUNX1 Runt domain binding (Homo sapiens, UniProt Q13951); experiment: FRET assay of CBFβ; conditions: inhibition of CBFβ-Runt domain binding
T1 sequence (Q13951 1-141): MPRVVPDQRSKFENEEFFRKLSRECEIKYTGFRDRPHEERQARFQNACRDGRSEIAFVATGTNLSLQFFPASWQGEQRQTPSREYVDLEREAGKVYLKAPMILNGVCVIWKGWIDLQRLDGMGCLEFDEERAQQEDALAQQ
Method in brief: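 FRET binding assay using 100 nM Cerulean-Runt domain and 100 nM Venus-CBFβ across a test compound concentration series. Read-out was the emission ratio at 525/474 nm. Run in duplicate.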

[2] = molecular target: T2, CBFβ (Homo sapiens, UniProt Q13951); experiment: NMR detection of interaction with CBFβ; type: binding
T2 sequence (Q13951 1-141): T1 sequence (Q13951 1-141)
Method in brief: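 CBFβ (1-141) in 50 mM KPi pH 7.5, 0.1 mM EDTA, 1 mM DTT, 5% DMSO, 5% D2O. HSQC: 150 μM protein titrated with 600 μM test compound at 800 MHz; 15N/13C shift perturbations taken with versus without compound. STD: 200 μM CBFβ, 2 mM compound, 600 MHz, 25 °C, saturation 500–2000 ms, on-resonance 0.4 ppm, off-resonance 30 ppm.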

[3] = molecular target: RUNX1 Runt domain (Homo sapiens, UniProt Q01196); experiment: NMR detection of interaction with RUNX1 Runt domain; type: binding
[4] = system: CBFβ-Runt domain interaction; conditions: ref Cunningham et al., 2012; cited from earlier work
[5] = system: CBFβ-RUNX1 binding; conditions: ref Cunningham et al., 2012; cited from earlier work
[6] = system: panel of 11 leukemia cell lines; experiment: Viability of a panel of 11 leukemia cell lines; type: cell-based; conditions: 48 h treatment, 11 cell lines
Method in brief: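 Eleven leukemia lines grown in IMDM with 10% FBS. Plated at 5 × 10^5 cells/ml and treated 48 h with test compound at several doses or DMSO. DAPI-stained; at least 2 × 10^4 events acquired by flow cytometry. Viability taken as percent DAPI-negative cells relative to control.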

Chain of RUNX1 Runt domain (Q01196 50-178 limits assumed): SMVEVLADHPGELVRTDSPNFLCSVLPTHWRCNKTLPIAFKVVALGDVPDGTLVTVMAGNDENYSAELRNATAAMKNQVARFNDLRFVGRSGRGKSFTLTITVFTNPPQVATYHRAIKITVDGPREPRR

| SMILES | activity in the FRET assay (in words) [1] | interaction with CBFβ by NMR [2] | interaction with RUNX1 Runt domain by NMR [3] | effect in the alpha screen assay [4] | effect on CBFβ-RUNX1 binding in cells [5] | growth inhibition / activity against leukemia cell lines (in words) [6] |
| --- | --- | --- | --- | --- | --- | --- |
| O=C1CN=C(c2ccc[nH]2)c2cc(Cl)ccc2N1 [Ro5-3335] | no effect | could not detect any interaction | could not detect any interaction | does not show significant effects | does not show an effect |  |
| c1ccc(-c2nc3ccccc3[nH]2)nc1 [AI-4-88] | complete loss of activity |  |  |  |  | did not observe any activity |
